Source: ChEMBL document CHEMBL1134859, “Rapid synthesis of triazine inhibitors of inosine monophosphate dehydrogenase” (Bioorg Med Chem Lett, 2002)

Legend:
CCRF-CEM = experiment: Inhibitory activity against human T-lymphoblast CEM cell line using T cell proliferation assay; assay type: functional, cell-based
Summary of the method: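 Human T-lymphoblast CEM cells were grown in RPMI 1640 with 10% heat-inactivated FBS and penicillin/streptomycin, then seeded at 3000 cells/well in 0.5% DMSO. Compounds were tested in triplicate from a 10 uM final top concentration in 3-fold serial dilutions. Cells were kept 72 h in humidified 5% CO2.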

[1] = target: Inosine-5'-monophosphate dehydrogenase 2 (Homo sapiens, UniProt P12268); experiment: Inhibition of human Inosine-5'-monophosphate dehydrogenase 2

SMILES | IC50 (CCRF-CEM) [nM] | IC50 [1] [nM]
CNc1nc(Nc2ccc(-c3cnco3)c(OC)c2)nc(-c2ccccc2)n1 | > 1000 | 76
CNc1nc(NC)nc(Nc2ccc(-c3cnco3)c(OC)c2)n1 | > 1000 | 620
CNc1nc(Nc2ccc(-c3cnco3)c(OC)c2)nc(N2CCC[C@H]2COC)n1 | > 1000 | 390
COc1nc(Nc2ccc(-c3cnco3)c(OC)c2)nc(-c2ccccc2)n1 | > 1000 | 41
COc1cc(Nc2nc(NCC(=O)O)nc(-c3ccccc3)n2)ccc1-c1cnco1 | > 1000 | 250
COc1cc(Nc2nc(NCc3ccccc3)nc(-c3ccccc3)n2)ccc1-c1cnco1 | > 1000 | 410
COc1cc(Nc2nc(-c3ccccc3)nc(N3CCC[C@H]3CO)n2)ccc1-c1cnco1 | > 1000 | 72
COc1cc(Nc2nc(N)n(-c3ccccc3)n2)ccc1-c1cnco1 | > 1000 | –
COc1cc(Nc2nc(NCCC(=O)O)nc(-c3ccccc3)n2)ccc1-c1cnco1 | > 1000 | 130
CNc1nc(Nc2ccc(-c3cnco3)c(OC)c2)nc(-c2ccco2)n1 | > 1000 | 57
COC[C@@H]1CCCN1c1nc(Nc2ccc(-c3cnco3)c(OC)c2)nc(-c2ccccc2)n1 | > 1000 | 290
COc1cc(Nc2nc(-c3ccccc3)nc(N3CCC[C@@H]3CO)n2)ccc1-c1cnco1 | > 1000 | 78
COc1cc(Nc2nc(NCCc3ccccc3)nc(-c3ccccc3)n2)ccc1-c1cnco1 | > 1000 | > 1000

Next, values leading:

IC50 (CCRF-CEM) [nM] | IC50 [1] [nM] | SMILES
> 1000 | 330 | COc1cc(Nc2nc(-c3ccccc3)nc(N3CCN(C)CC3)n2)ccc1-c1cnco1
> 1000 | 190 | COc1cc(Nc2nc(-c3ccccc3)nc(N3CCOCC3)n2)ccc1-c1cnco1
> 1000 | 160 | CNc1nc(Nc2ccc(-c3cnco3)c(OC)c2)nc(N2CCOCC2)n1
> 1000 | 78 | COc1cc(Nc2nc(NCCCC(=O)O)nc(-c3ccccc3)n2)ccc1-c1cnco1
> 1000 | 160 | COc1cc(Nc2nc(-c3ccccc3)nc(N3CCN(C=O)CC3)n2)ccc1-c1cnco1
> 1000 | 32 | COc1cc(Nc2nc(OCc3ccccc3)nc(-c3ccccc3)n2)ccc1-c1cnco1
> 1000 | 170 | CNc1nc(Nc2ccc(-c3cnco3)c(OC)c2)nc(-c2ccc(C)cc2)n1
5900 | 18 | COc1cc(Nc2nc(O)nc(-c3ccccc3)n2)ccc1-c1cnco1
> 1000 | 310 | CNc1nc(Nc2ccc(-c3cnco3)c(OC)c2)nc(-c2ccccc2C)n1
> 1000 | 130 | CNc1nc(Nc2ccc(-c3cnco3)c(OC)c2)nc(N2CCC[C@H]2CO)n1
> 1000 | 130 | CNc1nc(Nc2ccc(-c3cnco3)c(OC)c2)nc(-c2cccc(C)c2)n1
3500 | 45 | COc1cc(Nc2nncc(-c3ccccc3)n2)ccc1-c1cnco1
> 1000 | 270 | COc1cc(Nc2nc(-c3ccccc3)nc(N(C)C)n2)ccc1-c1cnco1
2400 | 58 | COc1cc(Nc2nc(NCCc3cccnc3)nc(-c3ccccc3)n2)ccc1-c1cnco1
> 1000 | 720 | CNc1nc(Nc2ccc(-c3cnco3)c(OC)c2)nc(N2CCC[C@@H]2CO)n1
> 1000 | 54 | COc1cc(Nc2nc(N)nc(-c3ccccc3)n2)ccc1-c1cnco1
390 | – | COc1c(C)c2c(c(O)c1C/C=C(\C)CCC(=O)O)C(=O)OC2 [MYCOPHENOLIC ACID]
